Source: ChEMBL document CHEMBL2057177, “Analogues of fenarimol are potent inhibitors of Trypanosoma cruzi and are efficacious in a murine model of Chagas disease” (J Med Chem, 2012)
In brackets after ≈: the same amount, converted by molar mass. Activity calls are given as the source filed them. No cut-off for these calls is given here.

How the values were obtained:
[1] = tested on: Trypanosoma cruzi; assay: Antitrypanosomal activity against trypomastigotes of Trypanosoma cruzi Tulahuen infected immunosuppressed Swiss mouse assessed as level of parasite in blood at 20 mg/kg, po administered 8 day after post infection qd for 20 days measured after 3 cycles of immunosuppression; type: functional, organism-based; parameters: dose 20 mg/kg
[2] = tested on: Trypanosoma cruzi; assay: Antitrypanosomal activity against trypomastigotes of Trypanosoma cruzi Tulahuen infected in Swiss mouse model of chagas disease assessed as increase in host survival at 100 mg/kg, po administered 8 day after post infection qd for 20 days; type: functional, organism-based; parameters: dose 100 mg/kg
[3] = tested on: Trypanosoma cruzi; assay: Antitrypanosomal activity against trypomastigotes of Trypanosoma cruzi Tulahuen infected immunosuppressed Swiss mouse assessed as level of parasite in blood at 100 mg/kg, po administered 8 day after post infection qd for 20 days measured after 3 cycles of immunosuppression; type: functional, organism-based; parameters: dose 100 mg/kg
[4] = tested on: Trypanosoma cruzi; assay: Antitrypanosomal activity against trypomastigotes of Trypanosoma cruzi Tulahuen infected in Swiss mouse model of chagas disease assessed as decrease in parasite level in blood at 100 mg/kg, po administered 8 day after post infection qd for 20 days; type: functional; parameters: scale not given: the % may be the effect or the level left
[5] = tested on: L6; assay: Cytotoxicity against rat L6 cells after 72 hrs by Alamar Blue assay; type: cell-based; conditions: L6, 72 h
How it was run: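 L6 rat skeletal myoblasts in RPMI 1640 with 10% FBS. Exposed to compound for 72 h, seven-point serial dilutions in triplicate. Alamar Blue read at 570 and 630 nm. IC50 is the mean of at least two assays; podophyllotoxin used as control.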

[6] = Plasma concentration in Swiss mouse at 20 mg/kg, po after 24 hrs; type: ADME, organism-based; parameters: dose 20 mg/kg, route oral
[7] = Plasma concentration in Swiss mouse at 20 mg/kg, po after 1 hr; type: ADME, organism-based; parameters: dose 20 mg/kg, route oral
How it was run: (§1)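 Nonfasted male Swiss outbred mice (23.8–39.9 g), fed throughout. Dosed by oral gavage as solution or suspension in aqueous vehicle. Plasma assayed by LC-MS against blank-plasma standards after acetonitrile precipitation; LLOQ 0.001–0.015 μM.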

[8] = Plasma concentration in Swiss mouse at 20 mg/kg, po after 8 hrs; type: ADME, organism-based; parameters: dose 20 mg/kg, route oral; how it was run: as §1
[9] = molecular target: CYP3A4/5 (Homo sapiens, UniProt P08684+P20815); assay: Inhibition of CYP3A4/5 in human liver microsomes; type: ADME, Microsome
[10] = tested on: Trypanosoma cruzi; assay: Antitrypanosomal activity against trypomastigotes of Trypanosoma cruzi Tulahuen expressing the beta- galactosidase gene infected rat L6 cells after 96 hrs; type: functional, organism-based; conditions: L6, 96 h
How it was run: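 Tulahuén trypomastigotes expressing β-galactosidase, maintained by serial passage in L6 cells. L6 cells seeded and left 24 h at 37 °C, 5% CO2, then infected at MOI 3 for 48 h. Compound exposure 96 h, benznidazole control. CPRG with 0.3% Nonidet P-40 added, absorbance at 530 nm after 4−6 h. IC50 taken from % inhibition curve; mean of at least two assays.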

[11] = Kinetic solubility of the compound at pH 6.5 by nephelometric analysis; type: physicochemical; conditions: buffer, read-out: Kinetic_solubility
[12] = Plasma concentration in Swiss mouse at 100 mg/kg, po after 8 hrs; type: ADME, organism-based; parameters: dose 100 mg/kg, route oral
How it was run: (§2)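 Nonfasted male Swiss Outbred mice weighing 23.8−39.9 g, with food and water freely available, dosed by oral gavage as an aqueous solution or suspension. Plasma proteins precipitated with acetonitrile and compound quantified by LC-MS against standards made in blank mouse plasma. Lower limit of quantitation 0.001−0.015 μM.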

[13] = Plasma concentration in Swiss mouse at 100 mg/kg, po after 1 hr; type: ADME, organism-based; parameters: dose 100 mg/kg, route oral; how it was run: as §2

## O=C(Cn1ccnc1[N+](=O)[O-])NCc1ccccc1 [BENZNIDAZOLE]
[1]
  Activity: Active
[2]
  Activity: Active
[3]
  Activity: Active
[4]
  Activity: >99%

## OC(c1ccc(Cl)cc1)(c1ncccn1)c1ccccc1Cl (racemic)
[5]
  IC50: > 100 µM

## OC(c1ccc(C(F)(F)F)cc1)(c1cccnc1)c1ccc(Cl)cc1F (racemic)
[6]
  concentration at 24 h: 3 nM
[7]
  concentration at 1 h: 1240 nM
[8]
  concentration at 8 h: 230 nM
[9]
  IC50: 1400 nM
[10]
  IC50: 2 nM
[11]
  solubility kinetic: < 1.6 µg/mL
[5]
  IC50: > 100 µM

## OC(c1ccc(Br)cc1)(c1ccc(C(F)(F)F)cc1)c1cccnc1 (racemic)
[10]
  IC50: 20 nM

## OC(c1ccc(Cl)cc1)(c1ccncn1)c1ccccc1Cl (racemic)
[5]
  IC50: > 100 µM

## OC(c1ccc(Cl)cc1)(c1ccc(Cl)cc1)c1cccnc1
[10]
  IC50: 95 nM

## CC(C)Oc1ccc(C(O)(c2ccc(Cl)cc2)c2cccnc2)cc1 (racemic)
[9]
  IC50: 1900 nM
[12]
  concentration at 8 h: 600 nM
[10]
  IC50: 2 nM
[13]
  concentration at 1 h: 9.6 µM
[11]
  solubility kinetic: 1.6 µg/mL (≈ 4.52 µM)

## OC(c1ccc(Cl)cc1)(c1cncnc1)c1cccc(F)c1 (racemic)
[5]
  IC50: > 100 µM

## OC(c1ccc(Cl)cc1)(c1cccnc1)c1ccccc1C(F)(F)F (racemic)
[10]
  IC50: 120 nM

## NC(=O)c1ccc(C(O)(c2ccc(C(F)(F)F)cc2)c2cccnc2)cc1 (racemic)
[5]
  IC50: > 100 µM

## N#CC(c1ccc(Cl)cc1)(c1cccnc1)c1ccccc1Cl (racemic)
[10]
  IC50: 50 nM

## OC(c1ccc(Cl)cc1)(c1cccnc1)c1cnc(Cl)s1 (racemic)
[5]
  IC50: > 100 µM

## Cc1ccc(C(O)(c2ccc(Cl)cc2)c2cncnc2)cc1 (racemic)
[10]
  IC50: 24 nM

## OC(c1ccc(Cl)cc1)(c1cncnc1)c1ccccc1F (racemic)
[5]
  IC50: > 100 µM

## OC(c1ccc(Cl)cc1)(c1cccnc1)c1cncs1 (racemic)
[5]
  IC50: > 100 µM

## Cc1ccccc1C(O)(c1ccc(Cl)cc1)c1cccnc1 (racemic)
[5]
  IC50: 82 µM

## CC(C)Oc1ccc(C(O)(c2cccnc2)c2cnc(Cl)nc2)cc1 (racemic)
[10]
  IC50: 304 nM
[5]
  IC50: > 100 µM

## NC(c1ccc(Cl)cc1)(c1cccnc1)c1ccccc1Cl (racemic)
[10]
  IC50: 90 nM

## OC(c1ccc(C(F)(F)F)cc1)(c1cccnc1)c1cc2ccccc2s1 (racemic)
[10]
  IC50: 20 nM

## N#Cc1cccc(C(O)(c2ccc(Cl)cc2)c2cccnc2)c1 (racemic)
[5]
  IC50: > 100 µM

## COc1ccc(C(O)(c2ccc(Cl)cc2)c2cccnc2)cc1 (racemic)
[10]
  IC50: 40 nM

## CS(=O)(=O)Nc1ccc(C(O)(c2ccc(Cl)cc2)c2cccnc2)cc1 (racemic)
[10]
  IC50: 30 nM
[5]
  IC50: > 100 µM

## COc1cccc(C(O)(c2ccc(Cl)cc2)c2cccnc2)c1 (racemic)
[10]
  IC50: 60 nM

## OC(c1ccc(Cl)cc1)(c1ccccn1)c1ccccc1Cl (racemic)
[10]
  IC50: 27000 nM
[5]
  IC50: > 100 µM

## CC(C)C(=O)Nc1ncc(C(O)(c2ccc(Cl)cc2)c2cccnc2)s1 (racemic)
[10]
  IC50: 21 nM

## Clc1ccc(C(c2ccc(Cl)cc2)c2cncnc2)cc1
[10]
  IC50: 683 nM

## OC(c1ccc(Cl)cc1)(c1cccnc1)c1ccccc1Cl (racemic)
[9]
  IC50: 600 nM
[11]
  solubility kinetic: 3.1 µg/mL (≈ 9.39 µM)

## CC(C)Oc1ccc(C(O)(c2ccc(Cl)cc2)c2cccnc2)c(F)c1 (racemic)
[10]
  IC50: 26 nM
[5]
  IC50: 58.2 µM

## OC(c1ccc(Cl)cc1)(c1cccnc1)c1ccc(Br)cc1F (racemic)
[10]
  IC50: 26 nM
[5]
  IC50: 79.2 µM

## OC(c1cccnc1)(c1cccs1)c1ccc(Cl)cc1F (racemic)
[10]
  IC50: 5 nM
[5]
  IC50: > 100 µM

## OC(c1ccc(Cl)cc1)(c1cccnc1)c1ccccc1Br (racemic)
[10]
  IC50: 70 nM

## CC(C)c1ccc(C(O)(c2ccc(C(F)(F)F)cc2)c2cccnc2)cc1 (racemic)
[10]
  IC50: 2 nM
[5]
  IC50: 56.3 µM

## CC(C)CNC(c1ccc(Cl)cc1)(c1cccnc1)c1ccccc1Cl (racemic)
[10]
  IC50: 606 nM

## N#Cc1ccc(C(O)(c2ccc(C(F)(F)F)cc2)c2cccnc2)c(F)c1 (racemic)
[6]
  concentration at 24 h: 50 nM
[7]
  concentration at 1 h: 1400 nM
[8]
  concentration at 8 h: 300 nM
[9]
  IC50: 4100 nM
[10]
  IC50: 2 nM
[11]
  solubility kinetic: 6.3 µg/mL (≈ 16.9 µM)

## N#Cc1ccc(C(O)(c2ccc(Cl)cc2)c2cccnc2)c(F)c1 (racemic)
[5]
  IC50: > 100 µM

## OC(c1ccc(Cl)cc1)(c1cccnc1)c1cccc(C(F)(F)F)c1 (racemic)
[10]
  IC50: 70 nM

## OC(c1ccc(Cl)cc1)(c1ccc(C(F)(F)F)cc1)c1cccnc1 (racemic)
[10]
  IC50: 8 nM

## OC(c1ccc(Cl)cc1)(c1cccnc1)c1ccc(Cl)cc1F (racemic)
[9]
  IC50: 900 nM
[10]
  IC50: 10 nM
[11]
  solubility kinetic: 1.6 µg/mL (≈ 4.6 µM)
[5]
  IC50: 59.4 µM

## N#Cc1ccc(C(O)(c2ccc(Cl)cc2)c2cccnc2)cc1 (racemic)
[10]
  IC50: 70 nM
[5]
  IC50: > 100 µM

## OC(c1ccc(C(F)(F)F)cc1)(c1ccc(C(F)(F)F)cc1)c1cccnc1
[10]
  IC50: 15 nM

## OC(c1ccc(Cl)cc1)(c1ccc(C(F)(F)F)cc1)c1cncnc1 (racemic)
[10]
  IC50: 197 nM
[5]
  IC50: 66.8 µM

## CC(C)Oc1ccccc1C(O)(c1ccc(Cl)cc1)c1cccnc1 (racemic)
[5]
  IC50: 48.3 µM

## CN(C)c1ccc(C(O)(c2ccc(C(F)(F)F)cc2)c2cccnc2)cc1 (racemic)
[10]
  IC50: 6 nM

## NC(=O)c1cccc(C(O)(c2ccc(C(F)(F)F)cc2)c2cccnc2)c1 (racemic)
[10]
  IC50: 70 nM
[5]
  IC50: > 100 µM

## COC(c1ccc(Cl)cc1)(c1cccnc1)c1ccccc1Cl (racemic)
[10]
  IC50: 90 nM
[5]
  IC50: 58.7 µM

## Cc1ccc(C(O)(c2ccc(OC(C)C)cc2)c2cccnc2)c(F)c1 (racemic)
[10]
  IC50: 3 nM

## CC(C)Oc1cccc(C(O)(c2ccc(Cl)cc2)c2cccnc2)c1 (racemic)
[10]
  IC50: 82 nM
[5]
  IC50: 67.6 µM

## OC(c1ccc(Cl)cc1)(c1cccnc1)c1ccccc1F (racemic)
[10]
  IC50: 35 nM
[5]
  IC50: > 100 µM

## OC(c1ccc(Cl)cc1)(c1cccnc1)c1nccs1 (racemic)
[5]
  IC50: > 100 µM

## OC(c1ccc(Cl)cc1)(c1cnccn1)c1ccccc1Cl (racemic)
[5]
  IC50: > 100 µM

## CC(C)Oc1ncc(C(O)(c2ccc(Cl)cc2)c2cccnc2)cn1 (racemic)
[10]
  IC50: 60 nM
[5]
  IC50: > 100 µM

## Clc1ccc(C(c2ccc(Cl)cc2)c2cccnc2)cc1
[10]
  IC50: 80 nM
[5]
  IC50: 84.7 µM

## OC(c1ccc(Cl)cc1)(c1cccnc1)c1cccc(F)c1 (racemic)
[10]
  IC50: 100 nM
[5]
  IC50: 66 µM

## OC(c1ccc(Cl)cc1)(c1cccnc1)c1ccsc1 (racemic)
[5]
  IC50: > 100 µM

## NC(=O)c1cccc(C(O)(c2cccnc2)c2ccc(Cl)cc2F)c1 (racemic)
[6]
  concentration at 24 h: 6 nM
[7]
  concentration at 1 h: 10500 nM
[8]
  concentration at 8 h: 440 nM
[9]
  IC50: 3900 nM
[10]
  IC50: 25 nM
[11]
  solubility kinetic: 50 µg/mL (≈ 140 µM)
[5]
  IC50: > 100 µM

## [O-][n+]1cncc(C(O)(c2ccc(Cl)cc2)c2ccccc2Cl)c1 (racemic)
[5]
  IC50: > 100 µM

## CC(C)Oc1ccc(C(O)(c2ccc(C(F)(F)F)cc2)c2cccnc2)cc1 (racemic)
[9]
  IC50: 1400 nM
[10]
  IC50: 4 nM
[11]
  solubility kinetic: 1.6 µg/mL (≈ 4.13 µM)

## Nc1ncc(C(O)(c2ccc(Cl)cc2)c2cccnc2)s1 (racemic)
[10]
  IC50: 260 nM
[5]
  IC50: 56 µM

## Clc1ccc(C(c2cncnc2)c2ccccc2Cl)cc1 (racemic)
[5]
  IC50: > 100 µM

## OC(c1ccc(Cl)cc1)(c1cccnc1)c1cncnc1 (racemic)
[7]
  concentration at 1 h: 300 nM
[8]
  concentration at 8 h: < 2 nM
[9]
  IC50: 5000 nM
[11]
  solubility kinetic: > 100 µg/mL
[5]
  IC50: > 100 µM

## CC(C)Oc1ccc(C(O)(c2cccnc2)c2ccc(Cl)cc2F)cc1 (racemic)
[9]
  IC50: 1100 nM
[10]
  IC50: 1 nM
[11]
  solubility kinetic: 1.6 µg/mL (≈ 4.3 µM)

## OC(c1ccc(Cl)cc1)(c1cccnc1)c1ccc(F)cc1F (racemic)
[10]
  IC50: 16 nM

## OC(c1ccc(Cl)cc1)(c1ccc(Cl)cc1)c1cncnc1
[10]
  IC50: 220 nM
